Assay results reported in ChEMBL document CHEMBL4382267, “Fusaristatin C, a Cyclic Lipodepsipeptide from Pithomyces sp. RKDO 1698” (J Nat Prod, 2018).
Active and inactive are the calls of the source. The calls are words filed in the database; no cut-off is given here.

Experiments:
HCT-116 = assay: Cytotoxicity against human HCT116 cells measured after 24 hrs by alamar blue assay; assay type: functional, cell-based
Vero = assay: Cytotoxicity against African green monkey Vero cells measured after 24 hrs by alamar blue assay; assay type: cell-based; conditions: chlorocebus sabaeus
Staphylococcus warneri = assay: Antimicrobial activity against Staphylococcus warneri ATCC 17917 at 265 uM after 22 hrs by microbroth dilution method; assay type: functional, organism-based
In short: (§1)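 Microbroth dilution assay. The top concentration tested was 128 μg/mL, equal to 265 μM.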

Proteus vulgaris = assay: Antimicrobial activity against Proteus vulgaris ATCC 12454 at 265 uM after 22 hrs by microbroth dilution method; assay type: functional, organism-based; in short: as §1
[1] = Cytotoxicity against HEKa cells measured after 24 hrs by alamar blue assay; assay type: cell-based; conditions: human
Enterococcus faecium = assay: Antimicrobial activity against vancomycin-resistant Enterococcus faecium EF379 at 265 uM after 22 hrs by microbroth dilution method; assay type: functional, organism-based
In short: (§2)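 Microbroth dilution susceptibility test; compound tested up to a highest concentration of 128 μg/mL (265 μM).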

[2] = tested on: Mycobacterium tuberculosis; assay: Antimicrobial activity against Mycobacterium tuberculosis ATCC 25177 at 265 uM after 4 days by microplate alamar blue assay; assay type: functional, organism-based; conditions: H37Ra
Pseudomonas aeruginosa = assay: Antimicrobial activity against Pseudomonas aeruginosa ATCC 14210 at 265 uM after 22 hrs by microbroth dilution method; assay type: functional, organism-based; in short: as §1
BJ = assay: Cytotoxicity against human BJ cells measured after 24 hrs by alamar blue assay; assay type: cell-based
Staphylococcus aureus = assay: Antimicrobial activity against methicillin resistant Staphylococcus aureus ATCC 33591 at 265 uM after 22 hrs by microbroth dilution method; assay type: functional, organism-based; in short: as §2
MCF7 = assay: Cytotoxicity against human MCF7 cells measured after 24 hrs by alamar blue assay; assay type: functional, cell-based
Homo sapiens = species: Homo sapiens; assay: Cytotoxicity against human HTB-26 cells measured after 24 hrs by alamar blue assay; assay type: functional, cell-based
Candida albicans = assay: Antimicrobial activity against Candida albicans ATCC 14035 at 265 uM after 22 hrs by microbroth dilution method; assay type: functional, organism-based; in short: as §1

SMILES: C=C1NC(=O)[C@H](C)[C@H](CCCCCCCC(C)CCC)OC(=O)[C@H](CO)NC(=O)CCNC1=O (stereo partly drawn)
- Activity (HCT-116): inactive
- Activity (Vero): Non-Toxic
- Activity (Staphylococcus warneri): inactive
- Activity (Proteus vulgaris): inactive
- Activity [1]: Non-Toxic
- Activity (Enterococcus faecium): inactive
- Activity [2]: inactive
- Activity (Pseudomonas aeruginosa): inactive
- Activity (BJ): Non-Toxic
- Activity (Staphylococcus aureus): inactive
- Activity (MCF7): inactive
- Activity (Homo sapiens): inactive
- Activity (Candida albicans): inactive
